ChEMBL document CHEMBL3774374, “The Effect of Small Molecules on Sterol Homeostasis: Measuring 7-Dehydrocholesterol in Dhcr7-Deficient Neuro2a Cells and Human Fibroblasts” (J Med Chem, 2016)
Calls of active or inactive are those of the source. No cut-off for these calls is given here.

Experiments:
[1] = molecular target: T1, 3-hydroxy-3-methylglutaryl-coenzyme A reductase (Mus musculus) (UniProt Q01237); assay: Inhibition of HMGCoA reductase in Dhcr7-deficient mouse Neuro2a cells assessed as decrease in 7-DHC levels at 1 uM by LC-MS/GC-MS analysis; type: cell-based
T1 sequence (whole entry): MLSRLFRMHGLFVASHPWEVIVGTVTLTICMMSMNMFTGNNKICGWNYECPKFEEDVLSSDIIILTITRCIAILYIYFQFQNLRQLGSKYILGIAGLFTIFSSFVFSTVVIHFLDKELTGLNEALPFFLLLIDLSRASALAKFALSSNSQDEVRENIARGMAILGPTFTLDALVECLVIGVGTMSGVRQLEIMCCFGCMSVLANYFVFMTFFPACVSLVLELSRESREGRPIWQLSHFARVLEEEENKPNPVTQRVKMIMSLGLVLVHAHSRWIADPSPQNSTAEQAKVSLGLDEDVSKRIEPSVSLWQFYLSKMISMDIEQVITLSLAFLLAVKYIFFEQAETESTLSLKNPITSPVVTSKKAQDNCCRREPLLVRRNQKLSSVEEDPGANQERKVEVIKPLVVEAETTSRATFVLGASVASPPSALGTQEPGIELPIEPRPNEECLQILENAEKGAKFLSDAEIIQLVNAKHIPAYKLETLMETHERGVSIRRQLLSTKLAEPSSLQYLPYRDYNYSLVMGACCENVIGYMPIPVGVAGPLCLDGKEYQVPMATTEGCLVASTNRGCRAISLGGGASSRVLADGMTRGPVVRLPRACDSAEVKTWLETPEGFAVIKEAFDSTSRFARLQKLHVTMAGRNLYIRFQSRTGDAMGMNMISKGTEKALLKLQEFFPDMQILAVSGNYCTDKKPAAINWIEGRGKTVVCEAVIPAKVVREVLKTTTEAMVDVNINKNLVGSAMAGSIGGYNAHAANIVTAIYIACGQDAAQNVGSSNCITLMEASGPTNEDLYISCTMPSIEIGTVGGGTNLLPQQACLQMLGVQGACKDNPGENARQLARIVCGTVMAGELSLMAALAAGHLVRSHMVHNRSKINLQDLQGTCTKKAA
Method in brief: (§1)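 Dhcr7-deficient Neuro2a cells (13000/well, 0.5% FBS medium) on predeposited compound, 24 h at 37 °C. Hoechst-stained and imaged to count cells. Lysed in methanol containing isotope-labelled sterol standards, derivatized with PTAD 20 min at RT, then isocratic C18 UPLC-MS/SRM. Remaining extract silylated with BSTFA for GC-MS, quantified against d7-cholesterol. Follow-up runs in triplicate.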

N2a [2] = assay: Decrease in 7-DHC levels in Dhcr7-deficient mouse Neuro2a cells at 1 uM by LC-MS/GC-MS analysis; type: functional, cell-based; method in brief: as §1
[3] = molecular target: T2, Delta(24)-sterol reductase (Mus musculus) (UniProt Q8VCH6); assay: Inhibition of DR24 in Dhcr7-deficient mouse Neuro2a cells assessed as decrease in 7-DHC levels at 1 uM by LC-MS/GC-MS analysis; type: cell-based; method in brief: as §1
T2 sequence (whole entry): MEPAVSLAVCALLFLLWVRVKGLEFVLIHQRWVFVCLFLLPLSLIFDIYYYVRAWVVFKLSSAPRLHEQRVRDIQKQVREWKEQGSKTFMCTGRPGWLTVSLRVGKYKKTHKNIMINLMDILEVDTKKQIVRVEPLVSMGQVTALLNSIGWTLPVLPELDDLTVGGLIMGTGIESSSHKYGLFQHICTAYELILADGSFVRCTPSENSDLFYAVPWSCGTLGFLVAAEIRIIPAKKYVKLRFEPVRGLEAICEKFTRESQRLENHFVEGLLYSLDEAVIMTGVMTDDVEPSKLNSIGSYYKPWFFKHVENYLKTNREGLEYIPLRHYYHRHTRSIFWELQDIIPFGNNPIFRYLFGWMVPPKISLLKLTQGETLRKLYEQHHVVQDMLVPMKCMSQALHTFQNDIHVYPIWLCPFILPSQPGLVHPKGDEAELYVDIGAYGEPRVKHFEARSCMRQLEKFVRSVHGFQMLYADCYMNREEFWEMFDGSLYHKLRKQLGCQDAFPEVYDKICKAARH

N2a [4] = assay: Decrease in lanosterol levels in mouse Neuro2a cells by LC-MS analysis; type: functional, cell-based
Method in brief: (§2)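 Control Neuro2a cells (10000/well, 0.5% FBS) on compound, 24 h. Hoechst cell count, then methanol lysis with labelled standards (d7-7-DHC, 13C3-desmosterol, 13C3-lanosterol), PTAD derivatization 20 min at RT, UPLC-MS SRM. GC-MS of silylated extract for further sterols.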

N2a [5] = assay: Decrease in desmosterol levels in mouse Neuro2a cells by LC-MS analysis; type: functional, cell-based; method in brief: as §2
[6] = molecular target: T3, 3-beta-hydroxysteroid-Delta(8),Delta(7)-isomerase (Mus musculus) (UniProt P70245); assay: Inhibition of delta 8-7 isomerase in mouse Neuro2a cells assessed as decrease in 7-DHC levels at 1 uM by LC-MS/GC-MS analysis; type: cell-based; method in brief: as §2
T3 sequence (whole entry): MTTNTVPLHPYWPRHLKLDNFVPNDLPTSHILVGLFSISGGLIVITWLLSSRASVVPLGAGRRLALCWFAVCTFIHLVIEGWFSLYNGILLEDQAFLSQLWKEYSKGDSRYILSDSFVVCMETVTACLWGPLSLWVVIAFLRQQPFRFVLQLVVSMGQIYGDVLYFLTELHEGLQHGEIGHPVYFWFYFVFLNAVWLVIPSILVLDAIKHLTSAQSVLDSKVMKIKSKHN

[7] = molecular target: T2, Delta(24)-sterol reductase (Mus musculus); assay: Inhibition of DR24 in mouse Neuro2a cells assessed as decrease in 7-DHC levels at 1 uM by LC-MS/GC-MS analysis; type: cell-based; method in brief: as §2
[8] = molecular target: T3, 3-beta-hydroxysteroid-Delta(8),Delta(7)-isomerase (Mus musculus); assay: Inhibition of delta 8-7 isomerase in Dhcr7-deficient mouse Neuro2a cells assessed as decrease in 7-DHC levels at 1 uM by LC-MS/GC-MS analysis; type: cell-based; method in brief: as §1
[9] = molecular target: T4, Lanosterol 14-alpha demethylase (Mus musculus, UniProt Q8K0C4); assay: Inhibition of CYP51 in Dhcr7-deficient mouse Neuro2a cells assessed as decrease in 7-DHC levels at 1 uM by LC-MS/GC-MS analysis; type: cell-based
T4 sequence (Q8K0C4 whole entry): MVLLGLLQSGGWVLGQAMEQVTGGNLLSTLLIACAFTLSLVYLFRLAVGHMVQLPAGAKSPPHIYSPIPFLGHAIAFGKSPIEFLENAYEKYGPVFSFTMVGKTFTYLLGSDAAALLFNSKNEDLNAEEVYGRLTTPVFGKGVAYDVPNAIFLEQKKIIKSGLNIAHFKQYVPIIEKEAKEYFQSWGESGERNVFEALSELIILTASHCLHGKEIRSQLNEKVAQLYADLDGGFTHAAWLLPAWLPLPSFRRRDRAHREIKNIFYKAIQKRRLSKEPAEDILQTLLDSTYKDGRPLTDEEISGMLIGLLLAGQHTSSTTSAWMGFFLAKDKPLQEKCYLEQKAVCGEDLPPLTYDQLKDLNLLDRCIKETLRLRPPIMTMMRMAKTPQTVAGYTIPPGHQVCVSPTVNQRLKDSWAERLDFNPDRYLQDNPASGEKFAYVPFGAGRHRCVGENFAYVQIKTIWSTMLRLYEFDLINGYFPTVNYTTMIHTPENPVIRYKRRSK
Method in brief: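 Follow-up (verification) assay in 96-well plates, run as the 384-well screen, in triplicate, at varying compound concentrations. Cells counted by Hoechst imaging, washed with PBS, then lysed in MeOH with BHT/TPP and isotope standards (d7-Chol, d7-7-DHC, 13C3-Des, 13C3-Lan). Sterols derivatised with PTAD for 20 min at RT and quantified by C18 UPLC-MS (SRM). Remaining sample silylated with BSTFA and run on GC-MS, quantified against d7-Chol.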

[10] = molecular target: T5, Delta(24)-sterol reductase (Homo sapiens) (UniProt Q15392); assay: Inhibition of DR24 in human SLOS fibroblasts assessed as decrease in 7-DHC levels at 10 nM after 5 days by LC-MS/GC-MS analysis
T5 sequence (whole entry): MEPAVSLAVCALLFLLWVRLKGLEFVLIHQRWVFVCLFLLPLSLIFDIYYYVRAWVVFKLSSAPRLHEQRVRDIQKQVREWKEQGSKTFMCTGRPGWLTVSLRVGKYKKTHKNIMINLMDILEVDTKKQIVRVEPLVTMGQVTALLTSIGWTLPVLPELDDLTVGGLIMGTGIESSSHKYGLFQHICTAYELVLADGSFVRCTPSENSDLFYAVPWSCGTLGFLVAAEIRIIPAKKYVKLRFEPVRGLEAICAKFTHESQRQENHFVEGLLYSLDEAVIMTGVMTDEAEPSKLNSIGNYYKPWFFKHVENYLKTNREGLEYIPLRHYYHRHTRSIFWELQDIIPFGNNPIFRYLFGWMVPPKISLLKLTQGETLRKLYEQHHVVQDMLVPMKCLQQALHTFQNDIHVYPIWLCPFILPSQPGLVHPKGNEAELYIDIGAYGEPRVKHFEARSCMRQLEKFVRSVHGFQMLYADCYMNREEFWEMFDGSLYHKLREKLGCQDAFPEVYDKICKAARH
Method in brief: (§3)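 SLOS patient skin fibroblasts (passage 8–20) grown in 96-well plates in delipidated serum with compound for 5 days; three different SLOS lines. Sterols quantified by PTAD-derivatized UPLC-MS plus GC-MS; 7-DHC expressed as percentage of untreated cells.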

[11] = Cytotoxicity against human SLOS fibroblasts at 5 uM after 5 days by Cell Titer assay; type: cell-based; conditions: fibroblast, 120 h
Fibroblast = assay: Decrease in cholesterol levels in human SLOS fibroblasts at 10 nM after 5 days by LC-MS/GC-MS analysis; type: functional, cell-based; method in brief: as §3

**Q.** Which inhibition [1] does the source give for `C[C@@H]1CC[C@H]2[C@@H](C)C(=O)O[C@@H]3O[C@@]4(C)CC[C@@H]1[C@]32OO4` here?
**A.** Active

**Q.** Which Activity (N2a [2]) does the source give for `C[C@H]1c2cccc(O)c2C(=O)C2=C(O)[C@]3(O)C(=O)C(C(N)=O)=C(O)[C@@H](N(C)C)[C@@H]3[C@@H](O)[C@@H]21` here?
**A.** Active

**Q.** Which inhibition [3] does the source give for `Cc1ccc(NC(=O)c2ccc(CN3CCN(C)CC3)cc2)cc1Nc1nccc(-c2cccnc2)n1` here?
**A.** Active

**Q.** With `Clc1ccccc1CNC[C@H]1CC[C@H](CNCc2ccccc2Cl)CC1` as the compound, how does the Activity (N2a [4]) read?
**A.** Active

**Q.** What about the Activity (N2a [5]) of the same compound?
**A.** Active

**Q.** What does the source list for `O=C(CCCN1CCC(O)(c2ccc(Cl)cc2)CC1)c1ccc(F)cc1`?
**A.** Activity (N2a [4]): Active; Activity (N2a [5]): Active

**Q.** With `O=C(O)C[C@H](O)C[C@H](O)/C=C/c1c(C2CC2)nc2ccccc2c1-c1ccc(F)cc1` as the compound, how does the “Activity (decrease in 7-DHC levels)” value [6] read?
**A.** Active

**Q.** And the “Decrease in 7-DHC levels (active/inactive call)” value [7]?
**A.** Active

**Q.** And the “7-DHC decrease call (active/inactive)” value [1]?
**A.** Active

**Q.** Which Activity (N2a [4]) does the source give for `O=c1n(CCCN2CCN(c3cccc(Cl)c3)CC2)nc2ccccn12` here?
**A.** Active

**Q.** And the Activity (N2a [5])?
**A.** Active

**Q.** For `OCCN1CCN(CCCN2c3ccccc3Sc3ccc(C(F)(F)F)cc32)CC1`, which inhibition [8] is on record?
**A.** Active

**Q.** Which inhibition [8] does the source give for `OCCN1CCN(CCCN2c3ccccc3Sc3ccc(Cl)cc32)CC1` here?
**A.** Active

**Q.** And the inhibition [3]?
**A.** Active

**Q.** With `OCCOCCN1CCN(C(c2ccccc2)c2ccc(Cl)cc2)CC1` (centres undefined) as the compound, how does the inhibition [8] read?
**A.** Active

**Q.** For `c1ccc(-c2ccc(C(c3ccccc3)n3ccnc3)cc2)cc1` (centres undefined) [BIFONAZOLE], which “inhibition (INH)” value [9] is on record?
**A.** Active

**Q.** With `Clc1ccccc1C(c1ccccc1)(c1ccccc1)n1ccnc1` [CLOTRIMAZOLE] as the compound, how does the “inhibition (INH)” value [9] read?
**A.** Active

**Q.** Which “inhibition (INH)” value [9] does the source give for `Clc1ccc(COC(Cn2ccnc2)c2ccc(Cl)cc2Cl)cc1` (centres undefined) [ECONAZOLE] here?
**A.** Active

**Q.** With `C[C@]12CC[C@@H]3c4ccc(O)cc4C[C@@H](CCCCCCCCC[S+]([O-])CCCC(F)(F)C(F)(F)F)[C@H]3[C@@H]1CC[C@@H]2O` (some centres undefined) [FULVESTRANT] as the compound, how does the inhibition [10] read?
**A.** Active

**Q.** What about the Activity [11] of the same compound?
**A.** Toxic

**Q.** What about the Activity (Fibroblast) of the same compound?
**A.** inactive

**Q.** And the inhibition [3]?
**A.** Active

**Q.** Which “inhibition (INH)” value [9] does the source give for `Clc1ccc(COC(Cn2ccnc2)c2ccc(Cl)cc2Cl)c(Cl)c1` (centres undefined) [MICONAZOLE] here?
**A.** Active
